Calls of active or inactive are those of the source. The rule behind the calls is not given here.
How the values were obtained:
[1] = target: Cytochrome P450 3A4 (Homo sapiens, UniProt P08684); assay: Activity at CYP3A4; format: ADME
[2] = tested on: Rattus norvegicus; assay: Antidyslipedic activity in fasted Sprague-Dawley rat assessed as decrease in free fatty acid level at 0.001 mg/kg, po by NEFA C-free fatty acid assay; format: functional, organism-based; design: dose 0.001 mg/kg
Method in brief: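 Male Sprague-Dawley rats fasted, compound by oral gavage, serial plasma sampling after dosing for free fatty acids over a time course; vehicle-dosed control group.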

[3] = Terminal half life in mouse; format: ADME, organism-based; settings: in vivo, read-out: beta t1/2 (converted)
[4] = Plasma clearance in Sprague-Dawley rat at 2 mg/kg, iv; format: ADME, organism-based; design: dose 2 mg/kg, route intravenous
Method in brief: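 Male Sprague-Dawley rats were dosed at 10 mg/kg po or 2 mg/kg iv in 80% PEG400/20% phosphate-buffered saline, fasted overnight before the oral dose. Jugular blood was sampled serially from 0.25 to 21 h over 24 h, and heparinized plasma was prepared. Drug was assayed by HPLC/MS/MS (quantitation range 1–2000 ng/mL).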

[5] = Plasma clearance in dog; format: ADME, organism-based, Canis lupus familiaris
[6] = tested on: Canis familiaris; assay: Dose normalized AUC in po dosed dog; format: ADME, organism-based, Canis lupus familiaris; settings: in vivo
[7] = Oral bioavailability in dog; format: ADME, organism-based, Canis lupus familiaris; settings: in vivo
[8] = tested on: Rhesus monkey; assay: Dose normalized AUC in po dosed rhesus monkey; format: ADME, organism-based, Macaca mulatta; settings: in vivo
[9] = tested on: Homo sapiens; assay: Antidyslipedic activity in human assessed as decrease in free fatty acid level at 50 to 200 mg, po administered as a single dose measured after 1 to 2 hrs relative to placebo control; format: functional; design: scale not given: the % may be the effect or the level left
[10] = tested on: Homo sapiens; assay: Activation of GPR109a receptor in po dosed human assessed as PGD2 metabolite level in urine; format: functional, organism-based
[11] = AUC (0 to 12 hrs) in human at 50 mg, po BID administered on day 1 followed by 2-day wash out period after which dosing continued up to day 11 measured on day 1; format: ADME, organism-based; design: dose 50 mg, time < 12 hr, route oral; settings: plasma
Method in brief: (§1)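 Double-blind, placebo-controlled, randomized dose-escalation study in healthy male volunteers, six cohorts of eight (six active, two placebo). Oral dose on day 1, two-day washout, then dosing days 4–11; the 200 mg qd cohort was titrated over days 1–4. Venous blood taken predose and at 0.5–12 h on days 1, 4 and 11; plasma drug measured. τ 12 h (bid), 24 h (qd), 8 h (tid), 6 h (qid).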

[12] = AUC (0 to 12 hrs) in human at 50 mg, po BID administered on day 1 followed by 2-day wash out period after which dosing continued up to day 11 measured on day 11; format: ADME, organism-based; design: dose 50 mg, time < 12 hr, route oral; settings: plasma; method in brief: as §1
[13] = AUC (0 to 12 hrs) in human at 150 mg, po BID administered on day 1 followed by 2-day wash out period after which dosing continued up to day 11 measured on day 11; format: ADME, organism-based; design: dose 150 mg, time < 12 hr, route oral; settings: plasma; method in brief: as §1
[14] = AUC (0 to 8 hrs) in human at 150 mg, po TID administered on day 1 followed by 2-days wash out period after which dosing continued up to day 11 measured on day 4; format: ADME, organism-based; design: time < 8 hr, dose 150 mg, route oral; settings: plasma; method in brief: as §1
[15] = AUC (0 to 24 hrs) in human at titreated po dose administered from day 1 to 4 followed by 200 mg, po QD administered up to day 11 measured on day 11; format: ADME, organism-based; design: time < 24 hr, dose 200 mg, route oral; settings: plasma; method in brief: as §1
[16] = AUC (0 to 6 hrs) in human at 175 mg, po QID administered on day 1 followed by 2-days wash out period after which dosing continued up to day 11 measured on day 4; format: ADME, organism-based; design: time < 6 hr, dose 175 mg, route oral; settings: plasma; method in brief: as §1
[17] = Tmax in human at titreated po dose administered from day 1 to 4 followed by 200 mg, po QD administered up to day 11 measured on day 11; format: ADME, organism-based; settings: in vivo
Method in brief: (§2)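 Double-blind, placebo-controlled, randomized multiple oral dose study in healthy male volunteers (cohorts of eight; six active, two placebo). Dose given on day 1, then a two-day washout, then dosing days 4–11; for the QD arm, subjects were titrated over days 1–4. Venous plasma sampled predose and 0.5, 1, 1.5, 2, 4, 6, 8, 10, 12 h postdose on days 1, 4 and 11. Tmax reported as median (min–max).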

[18] = Tmax in human at 175 mg, po QID administered on day 1 followed by 2-days wash out period after which dosing continued up to day 11 measured on day 11; format: ADME, organism-based; settings: in vivo; method in brief: as §2
[19] = Apparent half life in human at 175 mg, po QID administered on day 1 followed by 2-days wash out period after which dosing continued up to day 11 measured on day 11; format: ADME, organism-based; settings: in vivo, read-out: t1/2(app) (converted); method in brief: as §1
[20] = tested on: Homo sapiens; assay: Toxicity in human assessed as occurrence of flushing at 10 to >10 mg administered for 1 to 2 days as divided dose; format: organism-based; settings: in vivo
Method in brief: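 Healthy volunteers scored subject-reported flushing with a flushing symptoms questionnaire after single oral doses and during repeat divided daily dosing.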

[21] = Cmax in human at 150 mg, po BID administered on day 1 followed by 2-day wash out period after which dosing continued up to day 11 measured on day 4; format: ADME, organism-based; design: dose 150 mg, route oral; settings: in vivo
Method in brief: (§3)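 Healthy male volunteers took part in a double-blind, randomized, placebo-controlled dose-escalation study, with cohorts of 8 (6 on drug, 2 on placebo). Each subject got an oral dose on day 1, then a 2-day washout, then dosing on days 4–11. The 200 mg qd group was titrated over days 1–4. Venous plasma was sampled predose and 0.5–12 h postdose on days 1, 4 and 11, and predose on days 5–10 for troughs.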

[22] = Cmax in human at 150 mg, po TID administered on day 1 followed by 2-days wash out period after which dosing continued up to day 11 measured on day 11; format: ADME, organism-based; design: dose 150 mg, route oral; settings: in vivo; method in brief: as §3
[23] = Cmax in human at 175 mg, po QID administered on day 1 followed by 2-days wash out period after which dosing continued up to day 11 measured on day 1; format: ADME, organism-based; design: dose 175 mg, route oral; settings: in vivo; method in brief: as §3
[24] = Cmin in human at 100 mg, po BID administered on day 1 followed by 2-day wash out period after which dosing continued up to day 11 measured on day 1 at 12 hrs; format: ADME, organism-based; settings: in vivo, read-out: Cmin; method in brief: as §3
[25] = Cmin in human at 150 mg, po TID administered on day 1 followed by 2-days wash out period after which dosing continued up to day 11 measured on day 1 at 8 hrs; format: ADME, organism-based; settings: in vivo, read-out: Cmin; method in brief: as §3
[26] = Cmin in human at titreated dose from day 1 to 4 followed by 200 mg, po QD administered up to day 11 measured on day 11 at 12 hrs; format: ADME, organism-based; settings: in vivo, read-out: Cmin; method in brief: as §3
[27] = Cmin in human at 175 mg, po QID administered on day 1 followed by 2-days wash out period after which dosing continued up to day 11 measured on day 4 at 6 hrs; format: ADME, organism-based; settings: in vivo, read-out: Cmin; method in brief: as §3
[28] = Cmin in human at 175 mg, po QID administered on day 1 followed by 2-days wash out period after which dosing continued up to day 11 measured on day 11 at 6 hrs; format: ADME, organism-based; settings: in vivo, read-out: Cmin; method in brief: as §3
[29] = Tmax in human at 50 mg, po BID administered on day 1 followed by 2-day wash out period after which dosing continued up to day 11 measured on day 4; format: ADME, organism-based; settings: in vivo; method in brief: as §2
[30] = Tmax in human at 50 mg, po BID administered on day 1 followed by 2-day wash out period after which dosing continued up to day 11 measured on day 11; format: ADME, organism-based; settings: in vivo; method in brief: as §2
[31] = Tmax in human at 100 mg, po BID administered on day 1 followed by 2-day wash out period after which dosing continued up to day 11 measured on day 11; format: ADME, organism-based; settings: in vivo; method in brief: as §2
[32] = Tmax in human at 150 mg, po TID administered on day 1 followed by 2-days wash out period after which dosing continued up to day 11 measured on day 4; format: ADME, organism-based; settings: in vivo; method in brief: as §2

Cytochrome P450 3A4, sequence (P08684 whole entry): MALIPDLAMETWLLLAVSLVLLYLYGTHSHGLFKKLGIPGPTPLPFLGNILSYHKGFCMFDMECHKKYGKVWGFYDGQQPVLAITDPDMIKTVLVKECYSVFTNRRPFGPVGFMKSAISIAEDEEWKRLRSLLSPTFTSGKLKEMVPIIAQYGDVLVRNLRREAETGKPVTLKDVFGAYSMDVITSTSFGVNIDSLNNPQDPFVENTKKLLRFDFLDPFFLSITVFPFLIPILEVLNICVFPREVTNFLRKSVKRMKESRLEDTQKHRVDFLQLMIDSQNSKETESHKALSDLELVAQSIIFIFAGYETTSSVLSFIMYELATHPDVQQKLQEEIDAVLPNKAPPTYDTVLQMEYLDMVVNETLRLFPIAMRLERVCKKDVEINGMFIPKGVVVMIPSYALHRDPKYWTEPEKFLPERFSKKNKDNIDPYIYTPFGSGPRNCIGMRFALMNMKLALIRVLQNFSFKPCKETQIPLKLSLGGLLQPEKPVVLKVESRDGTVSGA

With `O=C(O)c1n[nH]c2c1C[C@H]1C[C@@H]21` the Activity [1] was “Not Active”, the Activity [2] was “inactive” and the half-life [3] was 8.7 h. The clearance [4] was 17 mL/min/kg, the clearance [5] was 3.1 mL/min/kg and the AUC/dose [6] was 33.3 µM·kg·h/mg. It also gave a bioavailability [7] of 100%, an AUC/dose [8] of 8.5 µM·kg·h/mg and an Activity [9] of 90%. The Activity [10] was “Dose-dependent effect”, the AUC at 12 h [11] was 0.0294 µM·h and the AUC at 12 h [12] was 0.0254 µM·h. The AUC at 12 h [13] was 0.0788 µM·h, the AUC at 8 h [14] was 0.0885 µM·h and the AUC at 24 h [15] was 0.119 µM·h. The AUC at 6 h [16] was 0.113 µM·h, the Tmax [17] was 1.25 h and the Tmax [18] was 0.75 h. The half-life [19] was 6 h, the Activity [20] was “Non-toxic” and the Cmax [21] was 31.7 nM. For the same compound, the Cmax [22] was 44.9 nM, the Cmax [23] was 52.6 nM and the concentration at 12 h [24] was 0.124 nM. For the same compound, the concentration at 8 h [25] was 0.869 nM, the concentration at 12 h [26] was 0.273 nM and the concentration at 6 h [27] was 2.92 nM. It also gave a concentration at 6 h [28] of 2.86 nM, a Tmax [29] of 1.25 h and a Tmax [30] of 0.5 h. The Tmax [31] was 0.5 h and the Tmax [32] was 0.5 h.

From ChEMBL document CHEMBL2057168, “(1aR,5aR)1a,3,5,5a-Tetrahydro-1H-2,3-diaza-cyclopropa[a]pentalene-4-carboxylic acid (MK-1903): a potent GPR109a agonist that lowers free fatty acids in humans” (J Med Chem, 2012)
